Sampled rows, rich in hits. Any-hit rate of the full collection: about 4%.
MPTP inh – permeability transition pore inhibition. isolated mouse mitochondria, Ca2+ swelling absorbance, 30 min. inhibition, % at 10 µM. hit rate 1.4% among 360,000;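 active = inhibition of 50% or more, scaled per plate between neutral and stimulator controls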;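 also: 0% = DMSO wells given calcium and 100% = 1 mM EGTA wells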
TAAR1 ag – human TAAR1 agonism. Q96RJ0. CHO RD-HGA16 TAAR1, Fluo-8 calcium fluorescence; vehicle wells 0%, saturating PEA agonist 100%. activation, % at 3 µM. hit rate 0.99% among 360,000;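 active = activation above the mean activation of all test compounds in the run plus 3 SD, cut at about 38% in these data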
Target sequence (Q96RJ0 whole entry, looked up): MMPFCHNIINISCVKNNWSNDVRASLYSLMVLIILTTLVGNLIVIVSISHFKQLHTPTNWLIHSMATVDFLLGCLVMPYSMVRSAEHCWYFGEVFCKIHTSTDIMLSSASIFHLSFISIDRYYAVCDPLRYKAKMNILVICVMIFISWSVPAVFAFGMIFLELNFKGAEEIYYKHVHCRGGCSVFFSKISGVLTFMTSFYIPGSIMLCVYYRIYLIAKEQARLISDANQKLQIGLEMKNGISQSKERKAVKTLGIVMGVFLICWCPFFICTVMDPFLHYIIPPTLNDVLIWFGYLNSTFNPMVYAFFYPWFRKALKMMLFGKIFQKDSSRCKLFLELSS
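Assay system – CHO-derived RD-HGA16 cells with stable Gα16 and human TAAR1 · Compound dosing – one-point dosing at 3 µM (nominal) · Incubation – 17-24 h seeding, 75 min 37 °C dye, 30 min RT · Measured by – kinetic Fluo-8 calcium fluorescence · Control set – DMSO vehicle as 0%, PEA at EC100 as 100% · Repeats – single well for each compound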
TAAR1 antagonist – human TAAR1 antagonism; inhibition, % at 3 µM; Q96RJ0; hit rate 1.5% among 360,000; CHO RD-HGA16 TAAR1, Fluo-8 calcium fluorescence, antagonist;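 active = inhibition above a per-plate cutoff, the mean inhibition of test compounds on that plate plus 3 SD, cut at about 49% in these data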;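 also: 0% = DMSO plus EC80 beta-PEA response and 100% = DMSO alone without agonist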
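test system = CHO RD-HGA16 cells bearing hTAAR1 | replication = singlicate | controls = DMSO-only wells and EC80 β-PEA-stimulated wells | reagent = EC80 β-phenethylamine stimulus | read-out basis = percent inhibition of PEA-evoked calcium signal, max/basal emission ratio | schedule = seeding 17-24 h prior, 75-min 37 °C, 30-min RT dye loading | signal = kinetic Fluo-8 calcium fluorescence measurement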
GPR7 antagonist – blocks human GPR7 receptor signaling | P48145 | GPR7-expressing cells, fluorescence antagonist assay | inhibition, % at 4.4 µM | hit rate 1.1% among 290,000 | AID 1861; in the data active = inhibition above about 16%, passing the limit was not always enough;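 also: cells stimulated with the agonist NPW; 0% = agonist with vehicle and 100% = vehicle without agonist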
DAGLB inhibitor – diacylglycerol lipase beta (human) inhibition; HEK293T DAGLB membrane lysate, EnzChek fluorogenic substrate; inhibition, % at 5.17 µM; Q8NCG7; hit rate 0.059% among 340,000; AID 504411; in the data active = inhibition above about 34%;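 also: 0% = enzyme with vehicle and 100% = wells lacking enzyme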
TAAR1 ag conf – confirmation of human TAAR1 agonists; activation, % at 3 µM; hit rate 82% among 2,400; CHO RD-HGA16 TAAR1, Fluo-8 calcium fluorescence; scaled: DMSO 0%, maximal phenethylamine 100%; shares compounds with TAAR1 ag;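 active = activation above a cutoff set at the run's mean compound activation plus 3 SD, cut at about 39% in these data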
Ga16 ag counter – nonselective agonist in parental cells, TAAR1 agonist counter-screen. shares compounds with TAAR1 ag. CHO-Ga16 parental, Fluo-8 calcium fluorescence; normalized to maximal ATP response, DMSO zero. activation, % at 3 µM. hit rate 50% among 2,400. AID 651787;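 active = activation above the run cutoff, the mean activation over all tested wells plus 3 SD, cut at about 12% in these data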;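 also: 0% = DMSO wells and 100% = maximal ATP response on the peak over basal ratio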
TAAR1 desensitize – counter-screen for human TAAR1 agonists: agonists that desensitize TAAR1; hit rate 46% among 2,400; CHO RD-HGA16 hTAAR1, Fluo-8 calcium, beta-PEA response inhibition; AID 651951; shares compounds with TAAR1 ag; inhibition, % at 3 µM;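 active = inhibition above the run cutoff, the mean inhibition of all test compounds plus 3 SD, cut at about 49% in these data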;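 also: beta-PEA stimulus applied at its EC80; loss of beta-PEA calcium signal after compound pretreatment read as receptor desensitization; 0% = DMSO with beta-PEA at EC80 and 100% = DMSO alone without agonist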
Ga16 antag count – nonselective Ga16 antagonist in TAAR1 agonist counter-screen; shares compounds with TAAR1 ag; CHO-Ga16 ATP-induced calcium, Fluo-8 fluorescence; inhibition, % at 3 µM; hit rate 39% among 2,400;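 active = inhibition above the plate's mean compound inhibition plus 3 SD, computed per plate, cut at about 22% in these data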;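 also: 0% = EC80 ATP with DMSO and 100% = DMSO wells without ATP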
Numbers without * were called inactive; x = no result shown.

SMILES	MPTP inh	TAAR1 ag	TAAR1 antagonist	GPR7 antagonist	DAGLB inhibitor	TAAR1 ag conf	Ga16 ag counter	TAAR1 desensitize	Ga16 antag count
C[CH2][Hg][S]c1ccccc1C(=O)O	2	120*	96*	x	-1	44*	59*	73*	84*
CN1CC(C(=O)c2ccc(Cl)cc2)C(c2ccccc2)C1 (stereo not drawn)	0	45*	2	0	-2	75*	13*	36	11
CCCCn1c(O)c(C(C)=NCCc2ccccc2)c(=O)[nH]c1=O	-15	73*	34	4	8	44*	4	11	11
NC(N)=N/N=C/c1cn(-c2ccccc2)nc1-c1cccs1	49	47*	4	-10	4	76*	7	35	13
CCCC1(CCO)C(=O)NC(=S)NC1=O	-1	6	-27	x	-1	x	x	x	x
CCCCCn1c(=O)c(C(=O)Nc2ncccc2C)c(O)c2ccccc21	12	54*	11	4	0	54*	86*	35	44*
CCCCn1c(O)c(C(C)=NC(C)c2ccccc2)c(=O)[nH]c1=O (stereo not drawn)	-2	-2	5	-18	7	x	x	x	x
CCC1(C)OC(c2ccccc2)=C/C(=C/C=C2C(=O)NC(=O)NC2=O)O1 (stereo not drawn)	13	70*	68*	8	0	20	24*	26	42*
CN1C[C@H](CO)C=C2c3cccc4[nH]cc(c34)C[C@H]21	2	64*	64*	-5	-1	92*	3	85*	7
Cc1ccc(OCCOc2cccc(C=C3C(=O)NC(=O)NC3=O)c2)cc1	2	4	-3	5	-1	x	x	x	x
Cc1nn(CC(C)C)c(Cl)c1C(=O)NC1CCCC1	4	1	-14	x	-3	x	x	x	x
CCC(=NCCC1=CCCCC1)c1c(O)[nH]c(=O)[nH]c1=O	1	7	-18	-5	2	x	x	x	x
COc1cc2c(cc1OC)[C@H]1C(=O)c3ccc4c(c3O[C@H]1CO2)C[C@@H](C(C)(C)O)O4	4	0	11	x	-2	x	x	x	x
CCC1(Oc2ccccc2)C(=O)NC(=O)NC1=O	-1	2	2	x	-2	x	x	x	x
Cc1ccc(N2C(=O)/C(=C/N3CCN(C(=O)c4ccco4)CC3)C(=O)NC2=S)cc1C	18	56*	-7	-12	3	73*	1	6	2
COc1ccc(CNCCc2ccccc2F)c(OC)c1C	3	84*	73*	-7	-2	93*	8	80*	10
Cn1cccc1CNCCc1ccccc1F	0	63*	67*	-6	-1	102*	-1	82*	5
CC(CC(C)(C)N1CC1)=NO	-1	0	-16	x	1	x	x	x	x
COC(=O)C1=CO[C@@H](C)[C@@H]2CN(CCc3c[nH]c4ccccc34)CC[C@H]12	-1	-1	-38	x	-2	x	x	x	x
NNC(=O)c1nc[nH]c1C(=O)Nc1ccc(Cl)cc1C(=O)c1ccccc1	0	0	-11	-15	3	x	x	x	x
O=C(NCCN1CCC2(CC1)C(=O)NCN2c1ccccc1)C(c1ccccc1)c1ccccc1	x	58*	93*	x	x	33	24*	76*	62*
Brc1ccc(C2N3CCCN23)cc1 (stereo not drawn)	1	1	-4	-6	0	x	x	x	x
O=C(NCCN1CCC2(CC1)C(=O)NCN2c1ccccc1)c1cc(C(F)(F)F)ccc1C(F)(F)F	x	2	-11	x	x	x	x	x	x
CC1C(c2ccccc2)OC(=O)N1C (stereo not drawn)	0	0	6	x	-3	x	x	x	x
